Source: ChEMBL document CHEMBL3259610, “Liver S9 Fraction-Derived Metabolites of Curcumin Analogue UBS109” (ACS Med Chem Lett, 2014)
One block for each compound: values may come before it. Active and inactive are the calls of the source. The calls are words filed in the database; no cut-off is given here.

Key:
[1] = Half life in human liver S9 fraction at 2 uM using 0.2% DMSO in presence of NADPH; assay type: ADME, subcellular
Procedure, shortened: (§1)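 Compound was incubated in pooled liver S9 fractions (mouse, cynomolgus monkey, human), mostly with NADPH and in 1% DMSO. Human S9 was also run without NADPH, and at 0.2% DMSO. Parent loss and metabolite formation were followed over time by LC–MS/MS, and half-life was derived from parent depletion.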

[2] = Drug metabolism in human liver S9 fraction assessed as (E)-1-methyl-3,5-bis(2-pyridinylmethylidene)-4-hydroxypiperidine formation at 1 uM using 1% DMSO measured after 1 hr by LC/MS-MS analysis in absence of NADPH; assay type: ADME; conditions: s9, 1 h; procedure, shortened: as §1
[3] = Drug metabolism in human liver S9 fraction assessed as (E)-1-methyl-3,5-bis(2-pyridinylmethylidene)-4-hydroxypiperidine formation at 1 uM using 1% DMSO measured at 60 mins by LC/MS-MS analysis in presence of NADPH; assay type: ADME, subcellular; conditions: s9, 1 h; procedure, shortened: as §1
[4] = Metabolic stability in human liver S9 fraction assessed as remaining compound level at 2 uM using 0.2% DMSO measured after 1 hr by LC/MS-MS analysis in absence of NADPH; assay type: ADME; conditions: read-out: Stability; procedure, shortened: as §1
[5] = Half life in human liver S9 fraction at 2 uM in absence of NADPH
[6] = Plasma protein binding in mouse; assay type: ADME, organism-based; conditions: read-out: PPB (converted)
[7] = Drug metabolism in Sprague-Dawley rat liver S9 fraction at 1 uM using 1% DMSO measured after 60 mins by LC/MS-MS analysis in presence of NADPH; assay type: ADME, subcellular; conditions: s9, 1 h
[8] = Drug metabolism in CD1 mouse liver S9 fraction assessed as (E)-1-methyl-3-(2-pyridinylmethyl)-5-(2-pyridinylmethylidene)-4-piperidone formation at 1 uM using 1% DMSO measured at 60 mins by LC/MS-MS analysis in presence of NADPH; assay type: ADME, subcellular; conditions: s9, 1 h; procedure, shortened: as §1
[9] = Drug metabolism in human liver S9 fraction assessed as (E)-1-methyl-3-(2-pyridinylmethyl)-5-(2-pyridinylmethylidene)-4-piperidone formation at 1 uM using 1% DMSO measured after 1 hr by LC/MS-MS analysis in absence of NADPH; assay type: ADME; conditions: s9, 1 h; procedure, shortened: as §1
[10] = Half life in cynomolgus monkey liver S9 fraction at 1 uM using 1% DMSO; assay type: ADME, subcellular, Macaca fascicularis; procedure, shortened: as §1
[11] = Drug metabolism in Beagle dog whole blood assessed as (E)-1-methyl-3-(2-pyridinylmethyl)-5-(2-pyridinylmethylidene)-4-piperidone formation at 1 uM after 2 hrs by LC/MS-MS analysis; assay type: ADME, tissue-based, Canis lupus familiaris
Blood [12] = assay: Drug metabolism in human whole blood assessed as (E)-1-methyl-3-(2-pyridinylmethyl)-5-(2-pyridinylmethylidene)-4-piperidone formation at 1 uM after 2 hrs by LC/MS-MS analysis; assay type: ADME, tissue-based
[13] = Elimination half life in mouse; assay type: ADME, organism-based; conditions: in vivo, read-out: beta t1/2 (converted)
[14] = Drug metabolism in human liver S9 fraction assessed as (E)-1-methyl-3-(2-pyridinylmethyl)-5-(2-pyridinylmethylidene)-4-piperidone formation at 1 uM using 1% DMSO measured at 60 mins by LC/MS-MS analysis in presence of NADPH; assay type: ADME, subcellular; conditions: s9, 1 h; procedure, shortened: as §1
[15] = Half life in CD1 mouse liver S9 fraction at 1 uM using 1% DMSO; assay type: ADME, subcellular; procedure, shortened: as §1
[16] = Metabolic stability in human liver S9 fraction assessed as remaining compound level at 2 uM using 0.2% DMSO measured after 1 hr by LC/MS-MS analysis in presence of NADPH; assay type: ADME, subcellular; conditions: read-out: Stability; procedure, shortened: as §1
[17] = Drug metabolism in cynomolgus monkey whole blood assessed as (E)-1-methyl-3-(2-pyridinylmethyl)-5-(2-pyridinylmethylidene)-4-piperidone formation at 1 uM after 2 hrs by LC/MS-MS analysis; assay type: ADME, tissue-based, Macaca fascicularis
TU212 = assay: Cytotoxicity against human TU212 cells assessed as cell viability at 5 to 10 uM after 48 hrs by neutral red dye uptake assay; assay type: functional, cell-based
Procedure, shortened: (§2)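 TU212 (head and neck SCC) and MDA-MB-231 (breast adenocarcinoma) cells were exposed to compounds at 5 and 10 μM with DMSO below 0.1%. Viability was read by neutral red uptake. Error bars are standard error of the mean, and significance was tested by two-tailed t test.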

Blood [18] = assay: Drug level in human whole blood treated with UBS109 at 1 uM after 2 hrs by LC/MS-MS analysis; assay type: ADME, tissue-based
[19] = Drug level in human liver S9 fraction treated with UBS109 at 1 uM using 1% DMSO measured at 60 mins by LC/MS-MS analysis in presence of NADPH; assay type: ADME, subcellular; conditions: s9, 1 h; procedure, shortened: as §1
[20] = Drug level in CD1 mouse liver S9 fraction treated with UBS109 at 1 uM using 1% DMSO measured after 60 mins by LC/MS-MS analysis in presence of NADPH; assay type: ADME, subcellular; conditions: s9, 1 h; procedure, shortened: as §1
[21] = Growth inhibition of human TU212 cells after 48 hrs by neutral red dye uptake assay; assay type: functional; conditions: TU212, 48 h; procedure, shortened: as §2
MDA-MB-231 = assay: Growth inhibition of human MDA-MB-231 cells after 48 hrs by neutral red dye-based assay; assay type: functional; conditions: MDA-MB-231, 48 h; procedure, shortened: as §2
[22] = Drug level in Beagle dog whole blood treated with UBS109 at 1 uM after 2 hrs by LC/MS-MS analysis; assay type: ADME, tissue-based, Canis lupus familiaris
Liver = assay: Drug level in human liver S9 fraction treated with UBS109 at 1 uM using 1% DMSO measured after 1 hr by LC/MS-MS analysis in absence of NADPH; assay type: ADME; conditions: s9, 1 h; procedure, shortened: as §1
[23] = Drug level in cynomolgus monkey whole blood treated with UBS109 at 1 uM after 2 hrs by LC/MS-MS analysis; assay type: ADME, tissue-based, Macaca fascicularis
[24] = Elimination half life in ND4 Swiss Webster mouse at 12.5 to 25 mg/kg, ip; assay type: ADME, organism-based; parameters: dose 12.5-25 mg/kg, route intraperitoneal; conditions: in vivo, read-out: beta t1/2

Compound: CN1C/C(=C\c2ccccn2)C(=O)C(Cc2ccccn2)C1 (configuration not stated)
- Drug metabolism (Blood [18]): metabolite_detected
- Drug metabolism [19]: metabolite_detected
- Drug metabolism [20]: metabolite_detected
- GI50 [21]: > 10 µM
- GI50 (MDA-MB-231): > 5 µM
- Drug metabolism [22]: metabolite_detected
- Drug metabolism (Liver): metabolite_detected
- Drug metabolism [23]: metabolite_detected

Compound: CN1C/C(=C\c2ccccn2)C(O)/C(=C/c2ccccn2)C1 (configuration not stated)
- Drug metabolism [19]: metabolite_detected
- GI50 [21]: > 10 µM
- GI50 (MDA-MB-231): > 10 µM
- Drug metabolism (Liver): metabolite_detected

Compound: O=C1/C(=C/c2ccccc2F)CNC/C1=C\c1ccccc1F
- half-life [13]: 60 min

Continued, in another order:

- half-life at 2 µM [1]: 9 min
- Drug metabolism [2]: metabolite_detected
- Drug metabolism [3]: metabolite_detected
- remaining at 1 h, 2 µM [4]: 27.6%
- half-life at 2 µM [5]: 18 min
- fraction unbound [6]: 0.06
- Drug metabolism [7]: metabolite_detected
- Drug metabolism [8]: metabolite_detected
- Drug metabolism [9]: metabolite_detected
- half-life at 1 µM [10]: 8 min
- Drug metabolism [11]: metabolite_detected
- Drug metabolism (Blood [12]): metabolite_detected
- half-life [13]: 240 min
- Drug metabolism [14]: metabolite_detected
- half-life at 1 µM [15]: 38 min
- remaining at 1 h, 2 µM [16]: 4.1%
- Drug metabolism [17]: metabolite_detected
Compound: CN1C/C(=C\c2ccccn2)C(=O)/C(=C/c2ccccn2)C1
- Activity (TU212): Active

- half-life [24]: ≤ 1 min
Compound: O=C1/C(=C/c2ccccn2)CNC/C1=C\c1ccccn1
